mIAP inh: inhibitors of mouse IAP, primary screen, biochemical, luminescence, uHTS | purified mouse IAP, CDP-Star luminescence, 30 min | intestinal alkaline phosphatase [Mus musculus] | inhibition, % at 10 µM | 0.2% of 330,000 active;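 active means inhibition of at least 40% at 10 µM in the primary screen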;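 further: plate controls were DMSO with enzyme for no effect and no enzyme wells for full effect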
hIAP act: human IAP activators, primary screen, biochemical, luminescence, uHTS | Intestinal-type alkaline phosphatase (Homo sapiens), P09923 | purified human IAP, CDP-Star luminescence, 30 min; stronger effect = higher value; 1 = vehicle-only enzyme, 0 = enzyme-free background | activation factor at 10 µM | 0.16% of 330,000 active;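 active means activation factor of the enzyme at least 2-fold when tested at 20 µM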
Target sequence (P09923 whole entry, looked up): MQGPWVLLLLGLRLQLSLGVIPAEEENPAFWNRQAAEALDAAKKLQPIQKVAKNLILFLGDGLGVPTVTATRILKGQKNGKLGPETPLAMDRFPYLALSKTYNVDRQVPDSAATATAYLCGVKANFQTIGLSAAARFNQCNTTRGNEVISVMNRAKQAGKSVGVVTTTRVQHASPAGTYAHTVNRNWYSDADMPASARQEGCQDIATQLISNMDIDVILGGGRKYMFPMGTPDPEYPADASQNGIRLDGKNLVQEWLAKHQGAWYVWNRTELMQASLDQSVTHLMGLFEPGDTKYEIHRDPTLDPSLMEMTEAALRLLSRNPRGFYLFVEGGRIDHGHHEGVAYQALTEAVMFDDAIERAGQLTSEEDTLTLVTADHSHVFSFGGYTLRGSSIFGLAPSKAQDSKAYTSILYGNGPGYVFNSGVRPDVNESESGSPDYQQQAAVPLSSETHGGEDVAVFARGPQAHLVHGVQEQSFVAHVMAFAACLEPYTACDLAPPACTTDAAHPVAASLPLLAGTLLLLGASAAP
bIAP inhibitor: bovine intestinal alkaline phosphatase inhibitors, primary screen, selectivity assay for TNAP inhibitor project, biochemical, bovine IAP, CDP-star luminescence | purified bovine IAP, 30 min | AID 1019, 2008 | 190,000 tested, under 10 active | inhibition, % at 20 µM;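 active means over 50% inhibition of intestinal alkaline phosphatase at 20 µM in the single-dose screen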
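Assay system: bovine IAP enzyme; medium: DEA buffer 100 mM, pH 9.8, with MgCl2 1.0 mM, ZnCl2 0.02 mM; doses: 20 µM single dose; incubation: enzyme reaction for 30 min at room temperature; detection: CDP-star luminescence signal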
bIAP act: bovine intestinal alkaline phosphatase activators, primary screen, biochemical, bovine IAP, CDP-star luminescence. 0.17% of 200,000 active. purified bovine IAP, 30 min; stronger effect = higher value; fold of DMSO-control signal, blank-subtracted. activation factor at 20 µM. alkaline phosphatase, intestinal [Bos taurus]. AID 1016, 2008;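 active means activation factor of 2 or more at 20 µM, a signal rise over negative controls twice the positive control's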
mIAP activ: activators of mouse IAP, primary screen, biochemical, luminescence, uHTS | 0.24% of 330,000 active | activation factor at 10 µM | muIAP, CDP-Star luminescence, 30 min; stronger effect = higher value; 1 = vehicle-only enzyme signal, 0 = enzyme-free wells;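 active means activation factor of at least 2 at 20 µM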
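Assay system: mouse IAP enzyme / Compound: DMSO-dissolved test compounds / Timing: 30 min, room temperature / Measured by: luminescence from enzymatic CDP-Star hydrolysis / Control set: DMSO-only wells, enzyme-free buffer wells as negative control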
hIAP inh: human IAP inhibitors, primary screen, biochemical, luminescence, uHTS; inhibition, % at 10 µM; 0.12% of 330,000 active; purified IAP, CDP-Star luminescence, 30 min;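 active means inhibition reaching a set limit with compound at 10 µM in the primary screen, cut at about 35% in these data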;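 further: plate controls were DMSO wells with enzyme for no effect and no-enzyme buffer wells for full effect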
Numbers without * were called inactive; i = inactive; . = no result given. Sampled rows, rich in hits. Any-hit rate of the full collection: about 0.77%.

SMILES	mIAP inh	hIAP act	bIAP inhibitor	bIAP act	mIAP activ	hIAP inh
Fc1ccc(NC(=S)NC2CC3CCCC(C2)N3Cc2cccs2)cc1 (configuration not stated)	-181.1	1.07	-40.8	1.4	2.81*	-7.5
Cc1ccc(N2C(=O)CS/C2=C(\C(Cl)=C(Cl)Cl)[N+](=O)[O-])cc1	41.9*	1.18	21.7	0.8	0.581	-18.4
COc1ccc(C[C@H]2CN3C(=NC[C@@H]3Cc3ccccc3)N2CCNC(=O)CCC2CCCCC2)cc1	1.3	0.911	-105.1	2.1*	0.987	8.9
CCCN(CCC)Cc1c(C(=O)N/N=C/c2ccc(C)o2)nnn1-c1nonc1N	13.9	0.951	.	.	0.861	4.9
Cc1cc(OCC(=O)Nc2cccc(S(=O)(=O)N3CCCC3)c2)ccc1Cl	-41.5	1.07	.	.	1.42	-7.5
CCN(CC)S(=O)(=O)c1ccc(N2CCOCC2)c(NC(=S)NC(=O)c2ccco2)c1	12.2	1.1	.	.	0.878	-10.1
O=C(/C=C/c1ccco1)NC(=S)Nc1ccc(O)c(-c2nc3ccccc3s2)c1	53.4*	1.44	0.5	1	0.466	-43.7
O=C(O)COc1ccccc1Cc1ccccc1	3.1	1.11	3.5	1	0.969	-11.3
FC(F)(F)c1cccc(NC(=S)NC2CCCC2)c1	-161.0	1.07	0.7	1	2.61*	-7.0
CN(C)c1ccc(/C=C/c2ccc3ccccc3[n+]2C)cc1	41.7*	0.932	17.0	0.8	0.583	6.8
Cc1ccc(NC(=O)Nc2cc(S(=O)(=O)N(C)C)ccc2C)cc1	-177.3	1.1	18.8	0.8	2.77*	-10.2
CC(C)NC(=O)COC(=O)c1ccccc1C(=O)c1ccccc1	2.2	1.12	-32.6	1.3	0.978	-12.5
COc1ncnc(-c2ccccc2)c1-c1ccccc1	-5.3	0.916	.	.	1.05	8.4
O=C(Nc1ccc(Cl)cc1)NC1CCCC1Cc1ccco1 (configuration not stated)	-177.9	1.16	-10.3	1.1	2.78*	-16.1
Cc1cc(C)cc(NC(=S)NC2CC3CCCC(C2)N3C2CC2)c1 (configuration not stated)	-130.7	1.25	-44.0	1.4	2.31*	-24.7
Cc1ccc(-n2ncc(C(=O)Nc3cc(Cl)cc(Cl)c3)c2C2CCNCC2)cc1C	.	.	i	6.1*	.	.
O=C(c1cc(C(=O)N2CCCC2)cc([N+](=O)[O-])c1)N1CCCC1	-8.4	0.88	.	.	1.08	12.0
COC(=O)c1ccc(C(=O)NC2CCSc3ccccc32)cc1 (configuration not stated)	7.8	0.967	.	.	0.922	3.3
COc1ccc(-n2cc(CNCCc3nc(C)cc(C)n3)c(-c3ccccc3Cl)n2)cc1	-5.0	0.958	-20.5	1.2	1.05	4.2
Cc1ccc(/C=C2\SC(=S)N(C3CCS(=O)(=O)C3)C2=O)cc1 (configuration not stated)	13.7	0.982	19.1	0.8	0.863	1.8
Cc1cccc(NC(=S)NCCC(c2ccccc2)c2ccccc2)c1	i	1.01	9.6	0.9	7.57*	-0.9
COc1cccc(C(C)NC(=O)Cc2cccs2)c1 (configuration not stated)	-2.9	0.791	.	.	1.03	20.9
C[C@@H](C(=O)Nc1ccc2ccccc2c1)[C@@H]1C[C@@]1(C)[C@@H](NC(=O)c1ccccc1)c1ccccc1	-131.7	0.916	10.7	0.9	2.32*	8.4
N#Cc1ccsc1NC(=O)C1CC(=O)N(Cc2ccccc2)C1 (configuration not stated)	-0.3	1.04	.	.	1	-4.5

Bioassay records from PubChem BioAssay.
